Results as given in PMC3059864 (Clinics, 2011).

How the values were obtained:
[1] = Biodistribution by pretargeting system in Nude mice bearing PC‐3 tumor cells; set-up: species or system Nude mice (Balb/c); details: mouse, in vivo, iv, 50 ul of the mixture
[2] = system: PC‐3 tumor xenografts; experiment: Scintigraphic imaging of tumor‐bearing mice; assay type: in vivo, Nude mice (Balb/c); details: tumor‐bearing Nude mice
Method in brief: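 PC-3 xenograft-bearing nude mice were pretargeted with the SA:B-MORF:biotinylated BBN analogue mixture (1:1:2) for 7 or 15 h, then given 99mTc-MAG3-cMORF intravenously. Anaesthetised mice, lying horizontally, were imaged on a gamma camera with a low-energy high-resolution collimator. Acquisition used a 20% energy window at 140 keV for 180 s. Tumour region-of-interest uptake was expressed as a percentage.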

CSCC[C@H](NC(=O)[C@H](CC(C)C)NC(=O)[C@H](Cc1c[nH]cn1)NC(=O)CNC(=O)[C@@H](NC(=O)[C@H](C)NC(=O)[C@H](Cc1c[nH]c2ccccc12)NC(=O)[C@H](CCC(N)=O)NC(=O)CCOCCOCCOCCOCCOCCOCCOCCOCCOCCOCCOCCOCCNC(=O)CCCC[C@@H]1SC[C@@H]2NC(=O)N[C@@H]21)C(C)C)C(N)=O [B‐PEG‐BBN, Biotin‐dPEG‐Gln‐Trp‐Ala‐Val‐Gly‐His‐Leu‐Met‐NH2]
tissue to tissue ratio [1]: 2.45
ROI (region of interest) in scintigraphic images ([2]; 7 h): 1.47%
ROI (region of interest) in scintigraphic images ([2]; 15 h): 1.22%
